Measurements gathered from unrelated publications.
Target: MAP kinase-interacting serine/threonine-protein kinase 2 (MKNK2, Homo sapiens, UniProt Q9HBH9)

SMILES	effect on	method	tested at	remaining binding [%]
CNCc1ccccc1-c1csc([C@@H](C)Nc2nc(C)nc3cc(OC)c(OC)cc23)c1	cell-free assay	competition with immobilised ligand	1 µM	63
C[C@H]1CCN(c2nccc(-c3cnn4ncccc34)n2)C1	binding	–	1 µM	2.3
C=CC(=O)N1CCC(C(=O)NCC(=O)N2CCN(c3nc(-c4cnc(N)nc4C(F)F)nc(N4CCOCC4)n3)CC2)CC1	binding	competition with immobilised ligand	1 µM	100
O=C(O)c1cc(-c2ccc(C3CCNCC3)cc2)c2ccc(-c3ccc(C(F)(F)F)cc3)cc2c1	cell-free assay	competition with immobilised ligand	1 µM	100
O=C(NCCCN1CCOCC1)c1ccc(Nc2nccc(-c3cc4ccccc4s3)n2)cc1	binding	competition with immobilised ligand	1 µM	28
CC1CCCN1c1nccc(-c2cnn3ncccc23)n1 (stereo not shown)	binding	–	1 µM	46
Nc1ncc2c(n1)-c1c([nH]c3ccc(C#CC4CC4)cc13)CCCC2	binding	competition with immobilised ligand	1 µM	77
CN(C)c1nccc(-c2cnc3ncccn23)n1	binding	–	1 µM	46
C[C@@H](c1ccc(-n2cnc3c(N)ncnc32)cc1)N1CCc2nn(C)c(Cc3ccccc3)c2C1=O	binding	competition with immobilised ligand	0.1 µM	62
O=C(Nc1c[nH]nc1C(=O)NC1CCNCC1)c1cc(F)cc(F)c1	binding	competition with immobilised ligand	1 µM	100
CNC(=O)Nc1ccc2c(c1)[C@@]1(CC2)OC(=O)N(CC(=O)N(Cc2ccc(F)cc2)[C@@H](C)C(F)(F)F)C1=O	cell-free assay	competition with immobilised ligand	1 µM	76
COc1ncc2cc3ccccc3nc2c1C#N	cell-free assay	competition with immobilised ligand	5 µM	98
O=C(c1ccc(Nc2nccc(-c3cc4ccccc4s3)n2)cc1)N1CCC(N2CCCC2)CC1	binding	competition with immobilised ligand	1 µM	4.6
F[C@@H]1CCN(c2nccc(-c3cnn4ncccc34)n2)C1	binding	–	1 µM	68
O=c1nc(-c2ccccn2)sc2ccccc12	binding	competition with immobilised ligand	1 µM	100
N[C@@H]1CCN(c2nccc(-c3cnn4ncccc34)n2)C1	binding	–	1 µM	14
CO[C@H]1CC[C@H](CNc2ccc(S(=O)(=O)NC(=O)c3ccc(N4CCN(CC5=C(c6ccc(Cl)cc6)CC(C)(C)CC5)CC4)cc3Oc3cnc4[nH]ccc4c3)cc2[N+](=O)[O-])CC1	cell-free assay	competition with immobilised ligand	1 µM	73
COc1ccnn2ncc(-c3ccnc(N(C)C)n3)c12	binding	–	1 µM	78
Cc1cnc(Nc2ccc(C(=O)N3CCC(N4CCCC4)CC3)cc2)nc1-c1cc2ccccc2s1	binding	competition with immobilised ligand	1 µM	5.4
CNC(=O)[C@@H]1CC[C@@H](n2c(-c3ccc4cnccc4c3)nc3ccc(C(=O)NCc4cccc(C(N)=O)c4)cc32)C1	binding	competition with immobilised ligand	1 µM	100
c1cnn2ncc(-c3ccnc(N4CCC45COC5)n3)c2c1	binding	–	1 µM	3.3
COCCOc1nc(-c2ccc(Cl)nc2)nc2c1CN(C(=O)c1ncn3ccccc13)CC2	cell-free assay	competition with immobilised ligand	0.1 µM	100
C[C@@H]1CN(c2ccc3ncc(-c4ccc5[nH]nc(C6CC6)c5c4)n3n2)C[C@H](C)O1	binding	competition with immobilised ligand	0.5 µM	45
CNC(=O)c1ccc(Nc2ncc(C(F)(F)F)c(NCc3nccnc3N(C)S(C)(=O)=O)n2)cc1	cell-free assay	competition with immobilised ligand	0.1 µM	100
c1cncc(-c2cccc(Nc3nccc(NC4CCCCC4)n3)c2)c1	binding	competition with immobilised ligand	10 µM	33
